In ChEMBL document CHEMBL1159109, “Design and synthesis of some new quinoline-3-carbohydrazone derivatives as potential antimycobacterial agents” (Bioorg Med Chem Lett, 2010):
In brackets after ≈: the same amount, converted by molar mass.

Columns and labels:
[1] = tested on: Mycobacterium tuberculosis; test: Antimycobacterial activity against Mycobacterium tuberculosis H37Rv ATCC 27294 after 7 days by resazurin assay; type: functional; details: H37Rv ATCC 27294, 168 h
Outline: (§1)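 Broth microdilution resazurin assay. Culture diluted to McFarland 2 standard in the same medium and added to fresh medium. Test compounds from 2 mg/mL DMF stocks, first tested at 1, 10 and 100, then at 0.3125–5; DMF-only controls. Incubated 37 °C for 7 days, then 0.01% resazurin added. Blue-to-pink change scored; MIC taken as lowest concentration preventing the colour change.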

[2] = tested on: Mycolicibacterium smegmatis; test: Antimycobacterial activity against Mycobacterium smegmatis MC2 155 ATCC 19420 after 7 days by resazurin assay; type: functional; details: MC2 155 ATCC 19420, 168 h; outline: as §1
[3] = tested on: Mycolicibacterium fortuitum; test: Antimycobacterial activity against Mycobacterium fortuitum ATCC 19542 after 7 days by resazurin assay; type: functional; details: ATCC 19542, 168 h
Outline: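 M. fortuitum ATCC 19542 culture diluted to McFarland 2 standard in medium and dispensed into 96-well plates. Compounds came from 2 mg/mL DMF stocks and were screened at 1, 10 and 100, then retested at […]. Controls received DMF alone. After 7 days at 37 °C, 0.01% resazurin was added and colour read after 1 h at 37 °C. MIC was the level keeping the dye blue.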

Mycobacterium = test: Inhibition of Mycobacterium membrane bound ATP synthase; parameters: concentration or dose not given beside the values; details: concentration not given here
Vero = test: Cytotoxicity against african green monkey Vero cells after 72 hrs by MTT assay; type: cell-based; details: Chlorocebus sabaeus
Outline: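 Cells were exposed for 72 h, then viability was read as cellular conversion of MTT to formazan with a non-radioactive cell proliferation kit.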

CN(C)C(=O)C[C@H](CSc1ccccc1)Nc1c(C(=O)N/N=C/c2ccc(Br)s2)cnc2ccc(F)cc12
MIC [1]: > 100 µg/mL | MIC [2]: > 100 µg/mL | MIC [3]: > 100 µg/mL | inhibition (Mycobacterium): 0%

CSCC/C=N/NC(=O)c1cnc2ccc(F)cc2c1N[C@@H](CSc1ccccc1)CC(=O)N(C)C
MIC [1]: > 100 µg/mL | MIC [2]: > 100 µg/mL | MIC [3]: > 100 µg/mL | inhibition (Mycobacterium): 0%

CCCCCCCC/C=N/NC(=O)c1cnc2c(C(F)(F)F)cccc2c1N[C@@H](CSc1ccccc1)CC(=O)N(C)C
MIC [1]: 1 µg/mL (≈ 1.62 µM) | MIC [2]: 10 µg/mL (≈ 16.2 µM) | MIC [3]: 5 µg/mL (≈ 8.12 µM) | inhibition (Mycobacterium): > 95% | IC50 (Vero): > 62.5 µg/mL

CN(C)C(=O)C[C@H](CSc1ccccc1)Nc1c(C(=O)N/N=C/c2cc(F)ccc2O)cnc2c(C(F)(F)F)cccc12
MIC [1]: 10 µg/mL (≈ 16.3 µM) | MIC [2]: > 100 µg/mL | MIC [3]: > 100 µg/mL | inhibition (Mycobacterium): 0%

CN(C)C(=O)C[C@H](CSc1ccccc1)Nc1c(C(=O)N/N=C/c2cc(F)ccc2O)cnc2ccc(F)cc12
MIC [1]: 10 µg/mL (≈ 17.7 µM) | MIC [2]: > 100 µg/mL | MIC [3]: > 100 µg/mL | inhibition (Mycobacterium): 0%

CN(C)C(=O)C[C@H](CSc1ccccc1)Nc1c(C(=O)N/N=C/c2ccccc2F)cnc2c(C(F)(F)F)cccc12
MIC [1]: 2.5 µg/mL (≈ 4.18 µM) | MIC [2]: 5 µg/mL (≈ 8.37 µM) | MIC [3]: > 100 µg/mL | inhibition (Mycobacterium): 90% | IC50 (Vero): > 62.5 µg/mL

CSc1ccccc1/C=N/NC(=O)c1cnc2c(C(F)(F)F)cccc2c1N[C@@H](CSc1ccccc1)CC(=O)N(C)C
MIC [1]: > 100 µg/mL | MIC [2]: > 100 µg/mL | MIC [3]: > 100 µg/mL | inhibition (Mycobacterium): 0%

CN(C)C(=O)C[C@H](CSc1ccccc1)Nc1c(C(=O)N/N=C/c2ccc(F)cc2)cnc2c(C(F)(F)F)cccc12
MIC [1]: 5 µg/mL (≈ 8.37 µM) | MIC [2]: > 100 µg/mL | MIC [3]: 10 µg/mL (≈ 16.7 µM) | inhibition (Mycobacterium): 90% | IC50 (Vero): > 62.5 µg/mL

CN(C)C(=O)C[C@H](CSc1ccccc1)Nc1c(C(=O)N/N=C/c2ccc(OC(F)(F)F)cc2)cnc2c(C(F)(F)F)cccc12
MIC [1]: 5 µg/mL (≈ 7.53 µM) | MIC [2]: > 100 µg/mL | MIC [3]: 5 µg/mL (≈ 7.53 µM) | inhibition (Mycobacterium): 90% | IC50 (Vero): > 62.5 µg/mL

COc1ccc(/C=N/NC(=O)c2cnc3ccc(F)cc3c2N[C@@H](CSc2ccccc2)CC(=O)N(C)C)cc1
MIC [1]: 10 µg/mL (≈ 17.9 µM) | MIC [2]: > 100 µg/mL | MIC [3]: > 100 µg/mL | inhibition (Mycobacterium): 0%

COc1ccc(/C=N/NC(=O)c2cnc3c(C(F)(F)F)cccc3c2N[C@@H](CSc2ccccc2)CC(=O)N(C)C)cc1
MIC [1]: > 100 µg/mL | MIC [2]: > 100 µg/mL | MIC [3]: > 100 µg/mL | inhibition (Mycobacterium): 0%

CN(C)C(=O)C[C@H](CSc1ccccc1)Nc1c(C(=O)N/N=C/c2cccc(OC(F)(F)C(F)F)c2)cnc2c(C(F)(F)F)cccc12
MIC [1]: 1 µg/mL (≈ 1.44 µM) | MIC [2]: 5 µg/mL (≈ 7.19 µM) | MIC [3]: 2.5 µg/mL (≈ 3.59 µM) | inhibition (Mycobacterium): > 95% | IC50 (Vero): > 62.5 µg/mL

CN(C)C(=O)C[C@H](CSc1ccccc1)Nc1c(C(=O)N/N=C/c2cccnc2)cnc2ccc(F)cc12
MIC [1]: 5 µg/mL (≈ 9.42 µM) | MIC [2]: > 100 µg/mL | MIC [3]: 10 µg/mL (≈ 18.8 µM) | inhibition (Mycobacterium): 90% | IC50 (Vero): > 62.5 µg/mL

CN(C)C(=O)C[C@H](CSc1ccccc1)Nc1c(C(=O)N/N=C/c2cccc(OC(F)(F)C(F)F)c2)cnc2ccc(F)cc12
MIC [1]: 0.625 µg/mL (≈ 0.968 µM) | MIC [2]: 2.5 µg/mL (≈ 3.87 µM) | MIC [3]: 1 µg/mL (≈ 1.55 µM) | inhibition (Mycobacterium): > 95% | IC50 (Vero): > 62.5 µg/mL

CN(C)C(=O)C[C@H](CSc1ccccc1)Nc1c(C(=O)N/N=C/c2ccccc2F)cnc2ccc(F)cc12
MIC [1]: 1 µg/mL (≈ 1.83 µM) | MIC [2]: 10 µg/mL (≈ 18.3 µM) | MIC [3]: 5 µg/mL (≈ 9.13 µM) | inhibition (Mycobacterium): > 95% | IC50 (Vero): > 62.5 µg/mL

CO[C@H]1/C=C/O[C@@]2(C)Oc3c(C)c(O)c4c(O)c(c(/C=N/N5CCN(C)CC5)c(O)c4c3C2=O)NC(=O)/C(C)=C\C=C\[C@H](C)[C@H](O)[C@@H](C)[C@@H](O)[C@@H](C)[C@H](OC(C)=O)[C@@H]1C [RIFAMPIN]
MIC [1]: 0.5 µg/mL (≈ 0.608 µM) | MIC [2]: 1.5 µg/mL (≈ 1.82 µM) | MIC [3]: 1.5 µg/mL (≈ 1.82 µM) | inhibition (Mycobacterium): > 95% | IC50 (Vero): > 62.5 µg/mL

CN(C)C(=O)C[C@H](CSc1ccccc1)Nc1c(C(=O)N/N=C/c2ccc(OC(F)(F)F)cc2)cnc2ccc(F)cc12
MIC [1]: 2.5 µg/mL (≈ 4.07 µM) | MIC [2]: > 100 µg/mL | MIC [3]: 5 µg/mL (≈ 8.15 µM) | inhibition (Mycobacterium): 90% | IC50 (Vero): > 62.5 µg/mL

CSc1ccccc1/C=N/NC(=O)c1cnc2ccc(F)cc2c1N[C@@H](CSc1ccccc1)CC(=O)N(C)C
MIC [1]: > 100 µg/mL | MIC [2]: > 100 µg/mL | MIC [3]: > 100 µg/mL | inhibition (Mycobacterium): 0%

COc1ccc(/C=N/NC(=O)c2cnc3ccc(F)cc3c2N[C@@H](CSc2ccccc2)CC(=O)N(C)C)cc1O
MIC [1]: 5 µg/mL (≈ 8.69 µM) | MIC [2]: > 100 µg/mL | MIC [3]: 5 µg/mL (≈ 8.69 µM) | inhibition (Mycobacterium): 90% | IC50 (Vero): > 62.5 µg/mL

CN(C)C(=O)C[C@H](CSc1ccccc1)Nc1c(C(=O)N/N=C/c2ccc(Br)s2)cnc2c(C(F)(F)F)cccc12
MIC [1]: 10 µg/mL (≈ 15 µM) | MIC [2]: > 100 µg/mL | MIC [3]: > 100 µg/mL | inhibition (Mycobacterium): 90% | IC50 (Vero): > 62.5 µg/mL

CSCC/C=N/NC(=O)c1cnc2c(C(F)(F)F)cccc2c1N[C@@H](CSc1ccccc1)CC(=O)N(C)C
MIC [1]: 10 µg/mL (≈ 17.3 µM) | MIC [2]: > 100 µg/mL | MIC [3]: > 100 µg/mL | inhibition (Mycobacterium): 90%

CN(C)C(=O)C[C@H](CSc1ccccc1)Nc1c(C(=O)N/N=C/c2ccc(F)cc2)cnc2ccc(F)cc12
MIC [1]: 1 µg/mL (≈ 1.83 µM) | MIC [2]: 10 µg/mL (≈ 18.3 µM) | MIC [3]: 5 µg/mL (≈ 9.13 µM) | inhibition (Mycobacterium): 95% | IC50 (Vero): > 62.5 µg/mL

NNC(=O)c1ccncc1 [ISONIAZID]
MIC [1]: 1 µg/mL (≈ 7.29 µM) | MIC [2]: 50 µg/mL (≈ 365 µM) | MIC [3]: 12.5 µg/mL (≈ 91.1 µM) | inhibition (Mycobacterium): > 95% | IC50 (Vero): > 62.5 µg/mL

CN(C)C(=O)C[C@H](CSc1ccccc1)Nc1c(C(=O)N/N=C/c2cccnc2)cnc2c(C(F)(F)F)cccc12
MIC [1]: 0.625 µg/mL (≈ 1.08 µM) | MIC [2]: 2.5 µg/mL (≈ 4.31 µM) | MIC [3]: 1 µg/mL (≈ 1.72 µM) | inhibition (Mycobacterium): > 95% | IC50 (Vero): > 62.5 µg/mL

COc1ccc(/C=N/NC(=O)c2cnc3c(C(F)(F)F)cccc3c2N[C@@H](CSc2ccccc2)CC(=O)N(C)C)c(F)c1
MIC [1]: 10 µg/mL (≈ 15.9 µM) | MIC [2]: > 100 µg/mL | MIC [3]: > 100 µg/mL | inhibition (Mycobacterium): 90%

COc1ccc(/C=N/NC(=O)c2cnc3c(C(F)(F)F)cccc3c2N[C@@H](CSc2ccccc2)CC(=O)N(C)C)cc1O
MIC [1]: 5 µg/mL (≈ 7.99 µM) | MIC [2]: > 100 µg/mL | MIC [3]: 10 µg/mL (≈ 16 µM) | inhibition (Mycobacterium): 90% | IC50 (Vero): > 62.5 µg/mL

COc1ccc(/C=N/NC(=O)c2cnc3ccc(F)cc3c2N[C@@H](CSc2ccccc2)CC(=O)N(C)C)c(F)c1
MIC [1]: 5 µg/mL (≈ 8.66 µM) | MIC [2]: > 100 µg/mL | MIC [3]: > 100 µg/mL | inhibition (Mycobacterium): 0%

CCCCCCCC/C=N/NC(=O)c1cnc2ccc(F)cc2c1N[C@@H](CSc1ccccc1)CC(=O)N(C)C
MIC [1]: 1 µg/mL (≈ 1.77 µM) | MIC [2]: 10 µg/mL (≈ 17.7 µM) | MIC [3]: 5 µg/mL (≈ 8.84 µM) | inhibition (Mycobacterium): > 95% | IC50 (Vero): > 62.5 µg/mL
